This note sets out measurements from PubChem BioAssay.

Activity calls are given as the source filed them.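 The calls were made as follows, unless noted: active = viability at or below 30% in both replicate assays; inconclusive = viability at or below 30% in just one of the two assays; inactive = the rest.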

Assay [1] in a line: reduced viability of SK-BR-3 breast cancer cells – cell-based, 24 h, human, pilot screen (AID 572;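 active = viability at or below 10% of carrier control in both of two separate runs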;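 also: compound exposure lasted between 18 and 24 h rather than exactly 24 h; 100% = carrier-treated control wells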). The note with it: SK-BR-3 viability, CellTiter-Glo luminescence, at 10 µM, stronger effect = lower value. A general note: In ATP-based viability assays light output follows the ATP content of the culture.
Assay [2] in a line: HUVEC growth inhibition – cell-based, human, primary screen (AID 575).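 Also: 100% = median of untreated cell wells with 0.1% DMSO on each plate.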 The note with it: HUVEC proliferation, CellTiter-Glo luminescence, 72 h; at 10 µM; stronger effect = lower value. The procedure, abridged:
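Test system – primary HUVEC, no more than 12 passages · Dosing – one dose, 10 µM final, 0.1% DMSO · Times – 72 h treatment at 37 °C · Measured by – ATP-based CellTiter-Glo luminescent read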

Assay [3] can be described thus: H69AR cell proliferation blockers – human, duplicate replicates, primary screen (AID 580;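 active = viability at or under a set limit in both replicates, limit being median viability minus 3 SD, cut at about 48% in these data, passing the limit was not always enough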;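 also: 100% = mean luminescence of untreated wells and 0% = no signal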). The note with it: H69AR lung tumor cells viability, ATP luminescence, 72 h; at 10 µM; stronger effect = lower value.
A short description of assay [4]: MRP1 drug-resistance reversers in H69AR cells – cell-based, doxorubicin co-treatment, pilot screen (AID 601;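 active = viability loss from added drug above about 55%, and viability with drug at most 40%, in both replicates, limit read from the data, passing the limit was not always enough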). The note with it: CellTiter-Glo, 72 h, at 10 µM; for differential viability (reversal): stronger effect = higher value.
A short description of assay [5]: yeast transport mutant growth inhibition pilot in 384-well plates, post-Golgi transport modulator project (AID 636; in the data active = inhibition above about 31%). The conditions noted are these: absorbance 615 nm, about 18 h, stronger effect = higher value.
Assay [6] can be described thus: growth suppression of yeast trafficking mutant, preliminary HTS, modulators of trafficking downstream of Golgi apparatus project, 1536-format plate, OD 615 nm (AID 637; in the data active = inhibition above about 30%). The note with it: yeast transport mutant growth, absorbance 615 nm, 18 h; stronger effect = higher value.
Setting [7] is: H69AR cells + 2 uM doxorubicin, measured here: viability with 2 uM doxorubicin, stronger effect = lower value.
Setting [8] is: H69AR cells, compound alone cytotoxicity.

A word on the viability: it is a read-out of living cells in per cent, often relative to untreated cells. In general, inhibition refers to the relative decrease from the control value, in per cent. Turning to `Cc1ccc(NC(=O)COC(=O)c2ccn(C)n2)cc1`, the viability in assay [1] is 76% (inactive); in assay [2], 90.8% (inactive); in assay [3], 87.2% (inactive); in assay [4] (setting [7]) it was 79.4%; in assay [4] (setting [8]), 87.2%. Further, the differential viability (reversal) in assay [4] (H69AR cells + 2 uM doxorubicin) was 7.78% (inactive). In addition, the inhibition in assay [5] was -2.74% (inactive); in assay [6], -1.09% (inactive).

For the compound `COc1ccc(C(=O)CSc2nnc(-c3ccc(C)cc3)o2)cc1`, the viability in assay [1] was 97% (inactive); in assay [2] it was 110% (inactive); in assay [3], 86.4% (inactive); in assay [4] (setting [7]), 89%; in assay [4] (setting [8]), 86.4%. The differential viability (reversal) in assay [4] (H69AR cells + 2 uM doxorubicin) is -2.64% (inactive). The inhibition in assay [5] was 4% (inactive); in assay [6], 5.09% (inactive).

`CC1CC(C)CN(CC(=O)Nc2ccc(S(N)(=O)=O)cc2)C1` (centres undefined): the viability is 96% (inactive) in assay [1]; 96.9% (inactive) in assay [2]; 84.9% (inactive) in assay [3]; 82.8% in assay [4] (setting [7]); 84.9% in assay [4] (setting [8]). Also, the differential viability (reversal) in assay [4] (H69AR cells + 2 uM doxorubicin) was 2.1% (inactive). Moreover, the inhibition in assay [5] is 3.29% (inactive); in assay [6], -2.58% (inactive).

For the compound `Cc1ccc2c(c1)N(CC(=O)Nc1ccc3c(c1)OCCO3)C(=O)CO2`, the viability is 104% (inactive) in assay [1]; 103% (inactive) in assay [2]; 105% (inactive) in assay [3]; 94.3% in assay [4] (setting [7]); 105% in assay [4] (setting [8]). For the same compound, the differential viability (reversal) in assay [4] (H69AR cells + 2 uM doxorubicin) was 10.7% (inactive). The inhibition is -5% (inactive) in assay [5] and -4.73% (inactive) in assay [6].

For the compound `COc1ccc(-c2noc(COc3ccc(C)c(C)c3)n2)cc1OC`, the viability in assay [1] is 110% (inactive); in assay [2], 108% (inactive); in assay [3] it was 94.1% (inactive); in assay [4] (setting [7]), 96.6%; in assay [4] (setting [8]), 94.1%. In assay [4] (H69AR cells + 2 uM doxorubicin), the differential viability (reversal) was -2.45% (inactive). In addition, the inhibition in assay [5] is -7.3% (inactive); in assay [6] it was -1.64% (inactive).

With `COCCCNC(=O)CCCn1c(=O)c2ccccc2n(CC(=O)Nc2c(C)cccc2C)c1=O`, the viability in assay [1] was 99% (inactive); in assay [2] it was 97.6% (inactive); in assay [3], 93.1% (inactive); in assay [4] (setting [7]), 88.2%; in assay [4] (setting [8]), 93.1%. Further, the differential viability (reversal) in assay [4] (H69AR cells + 2 uM doxorubicin) is 4.87% (inactive). The inhibition is -1.69% (inactive) in assay [5] and -1.31% (inactive) in assay [6].

Take `Cc1c2cnn(CC(=O)N3CCN(c4ncccn4)CC3)c(=O)c2c(C)n1Cc1ccc(F)cc1`: the viability in assay [1] was 99% (inactive); in assay [2], 106% (inactive); in assay [3], 99.5% (inactive); in assay [4] (setting [7]) it was 97.2%; in assay [4] (setting [8]), 99.5%. For the same compound, in assay [4] (H69AR cells + 2 uM doxorubicin), the differential viability (reversal) is 2.37% (inactive). Moreover, the figures for the inhibition in assay [5] and in assay [6] were 5.14% (inactive) and -4.73% (inactive), respectively.

Regarding `Cc1[nH]c2ccc(F)cc2c(=O)c1SC(F)(F)C(F)C(F)(F)F` (centres undefined), the viability is 72% (inactive) in assay [1]; 92.5% (inactive) in assay [2]; 83.3% (inactive) in assay [3]; 97.6% in assay [4] (setting [7]); 83.3% in assay [4] (setting [8]). Further, in assay [4] (H69AR cells + 2 uM doxorubicin), the differential viability (reversal) is -14.3% (inactive). Further, the inhibition in assay [5] is -5.95% (inactive); in assay [6] it was -5.27% (inactive).

In the case of `C=CCSc1nnc(NC(=O)c2ccc(S(=O)(=O)NCC3CCCO3)cc2)s1` (centres undefined), the viability in assay [1] was 97% (inactive); in assay [2], 84.3% (inactive); in assay [3], 90.4% (inactive); in assay [4] (setting [7]), 93.2%; in assay [4] (setting [8]), 90.4%. For the same compound, the differential viability (reversal) in assay [4] (H69AR cells + 2 uM doxorubicin) is -2.83% (inactive). The inhibition is -3.84% (inactive) in assay [5] and -3.71% (inactive) in assay [6].

For `COC(=O)c1ccc2c(=O)n(CC3CCCO3)c(=S)[nH]c2c1` (centres undefined), the viability in assay [1] was 84% (inactive); in assay [2], 106% (inactive); in assay [3], 86.2% (inactive); in assay [4] (setting [7]), 83.9%; in assay [4] (setting [8]) it was 86.2%. Moreover, the differential viability (reversal) in assay [4] (H69AR cells + 2 uM doxorubicin) was 2.35% (inactive). The inhibition in assay [5] is -8.36% (inactive); in assay [6], 4.19% (inactive).

In the case of `COC(=O)[C@H](C)NC(=O)Nc1cccc(C(F)(F)F)c1`, the viability was 145% (inactive) in assay [1]; 97.2% (inactive) in assay [2]; 89.9% (inactive) in assay [3]; 95.7% in assay [4] (setting [7]); 89.9% in assay [4] (setting [8]). Moreover, the differential viability (reversal) in assay [4] (H69AR cells + 2 uM doxorubicin) was -5.75% (inactive). Besides, the inhibition in assay [5] is -0.96% (inactive); in assay [6], 30% (active).

For `O=C(Nc1ccc(F)cc1)NC1CCN(Cc2nnnn2Cc2ccco2)CC1`, the viability in assay [1] was 92% (inactive); in assay [2] it was 70.5% (inactive); in assay [3], 88.2% (inactive); in assay [4] (setting [7]), 88.5%; in assay [4] (setting [8]), 88.2%. In addition, the differential viability (reversal) in assay [4] (H69AR cells + 2 uM doxorubicin) is -0.315% (inactive). Moreover, the values for the inhibition in assay [5] and in assay [6] were -5.21% (inactive) and -7.9% (inactive), respectively.

Turning to `CC(=O)OC(C(=O)NC1CCCCC1)c1ccncc1` (centres undefined), the viability in assay [1] is 88% (inactive); in assay [2], 98% (inactive); in assay [3], 109% (inactive); in assay [4] (setting [7]), 87.7%; in assay [4] (setting [8]), 109%. In addition, the differential viability (reversal) in assay [4] (H69AR cells + 2 uM doxorubicin) was 21.3% (inactive). The inhibition in assay [5] is -0.14% (inactive); in assay [6], -0.48% (inactive).

For `CCN(CC)CCCN1C(=O)C(=O)/C(=C(/O)c2ccc3c(c2)OCO3)C1c1ccccn1` (centres undefined), the viability in assay [1] is 97% (inactive); in assay [2], 82.4% (inactive); in assay [3], 93.3% (inactive); in assay [4] (setting [7]), 88.6%; in assay [4] (setting [8]), 93.3%. Further, in assay [4] (H69AR cells + 2 uM doxorubicin), the differential viability (reversal) is 4.7% (inactive). Further, the inhibition was -5.89% (inactive) in assay [5] and 0.32% (inactive) in assay [6].

On to `COc1ccc(COC(=O)c2n[nH]c3ccccc23)cc1F`, for which the viability in assay [1] was 89% (inactive); in assay [2], 85.2% (inactive); in assay [3] it was 100% (inactive); in assay [4] (setting [7]), 91.3%; in assay [4] (setting [8]) it was 100%. The differential viability (reversal) in assay [4] (H69AR cells + 2 uM doxorubicin) is 8.74% (inactive). Further, the inhibition was -9.45% (inactive) in assay [5] and 3.82% (inactive) in assay [6].

Regarding `COc1ccc(-c2ccc(-c3noc(-c4ccccc4)n3)c(OC)n2)cc1`, the viability in assay [1] was 103% (inactive); in assay [2] it was 68.3% (inactive); in assay [3] it was 88% (inactive); in assay [4] (setting [7]) it was 84.7%; in assay [4] (setting [8]), 88%. Further, the differential viability (reversal) in assay [4] (H69AR cells + 2 uM doxorubicin) was 3.25% (inactive). Moreover, the values for the inhibition in assay [5] and in assay [6] were -8.51% (inactive) and -10.2% (inactive), respectively.

Take `O=c1[nH]c(NCc2ccccc2)nc2c1CCCC2`: the viability in assay [1] is 87% (inactive); in assay [2], 115% (inactive); in assay [3] it was 104% (inactive); in assay [4] (setting [7]), 96.5%; in assay [4] (setting [8]) it was 104%. In assay [4] (H69AR cells + 2 uM doxorubicin), the differential viability (reversal) is 7.85% (inactive). For the same compound, the values for the inhibition in assay [5] and in assay [6] were -4.19% (inactive) and -10% (inactive), respectively.

`O=C(Nc1cnn(Cc2ccc(F)cc2)c1)c1cnccn1`: the viability in assay [1] was 117% (inactive); in assay [2], 85.2% (inactive); in assay [3] it was 98.8% (inactive); in assay [4] (setting [7]), 97.1%; in assay [4] (setting [8]), 98.8%. The differential viability (reversal) in assay [4] (H69AR cells + 2 uM doxorubicin) was 1.69% (inactive). In addition, the values for the inhibition in assay [5] and in assay [6] were -2.34% (inactive) and 3.93% (inactive), respectively.
